Laboratory results reported in ChEMBL document CHEMBL4177769, “Highly Selective and Potent Ectonucleotide Pyrophosphatase-1 (NPP1) Inhibitors Based on Uridine 5'-Pα,α-Dithiophosphate Analogues” (J Med Chem, 2018).
Calls of active or inactive are those of the source. The rule behind the calls is not given here.

Tests used:
[1] = molecular target: T1, Ectonucleoside triphosphate diphosphohydrolase 1 (Homo sapiens) (UniProt P49961); test: Inhibition of human NTPDase1 at 100 uM using ATP as substrate preincubated for 3 mins followed by substrate addition measured after 10 mins by malachite green reagent-based assay
T1 sequence (whole entry): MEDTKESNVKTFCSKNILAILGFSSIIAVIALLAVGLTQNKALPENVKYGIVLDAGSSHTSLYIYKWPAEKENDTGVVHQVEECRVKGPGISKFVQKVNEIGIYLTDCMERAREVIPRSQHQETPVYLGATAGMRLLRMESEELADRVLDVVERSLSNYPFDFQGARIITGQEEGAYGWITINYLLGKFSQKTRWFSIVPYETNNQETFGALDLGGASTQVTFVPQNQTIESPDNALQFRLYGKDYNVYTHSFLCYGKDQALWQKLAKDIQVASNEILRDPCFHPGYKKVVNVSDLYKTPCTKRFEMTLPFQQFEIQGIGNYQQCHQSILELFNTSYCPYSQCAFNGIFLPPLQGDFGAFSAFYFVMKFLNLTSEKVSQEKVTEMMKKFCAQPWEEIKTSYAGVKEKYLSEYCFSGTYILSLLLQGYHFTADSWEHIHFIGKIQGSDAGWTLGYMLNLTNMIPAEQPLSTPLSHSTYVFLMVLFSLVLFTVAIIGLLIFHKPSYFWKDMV
Summary of the method: (§1)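 Compound at 100 μM, 3 min preincubation, 100 μM ATP, 10 min. Stopped with malachite green; Pi read at 630 nm. Blank with enzyme added after stop subtracted. Activity with ATP alone taken as 100%.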

[2] = molecular target: P2Y purinoceptor 2 (Homo sapiens) (UniProt P41231); test: Agonist activity at recombinant human P2RY2 expressed in AD293 cells assessed as increase in intracellular calcium levels by Fluo-4/AM dye-based spectrofluorometer; assay type: functional, cell-based
Sequence of P2Y purinoceptor 2 (Homo sapiens) (P41231 whole entry): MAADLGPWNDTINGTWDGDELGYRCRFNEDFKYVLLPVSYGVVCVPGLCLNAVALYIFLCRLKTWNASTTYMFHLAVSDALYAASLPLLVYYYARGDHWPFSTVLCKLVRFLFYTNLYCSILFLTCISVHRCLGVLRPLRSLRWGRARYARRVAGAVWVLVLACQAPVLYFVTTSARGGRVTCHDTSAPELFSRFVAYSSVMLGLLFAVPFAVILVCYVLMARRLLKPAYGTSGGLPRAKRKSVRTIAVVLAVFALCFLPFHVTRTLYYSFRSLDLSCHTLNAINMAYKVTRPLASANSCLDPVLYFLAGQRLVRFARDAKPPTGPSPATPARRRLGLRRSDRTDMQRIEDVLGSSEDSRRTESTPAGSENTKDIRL
Summary of the method: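 Human P2Y2, P2Y4 or P2Y6 receptor stably expressed in AD293 cells. Compound at 100 μM. Agonism read as change in intracellular calcium (Δ[Ca2+]i), with UDP or UTP as control.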

[3] = molecular target: T2, Ectonucleoside triphosphate diphosphohydrolase 2 (Homo sapiens) (UniProt Q9Y5L3); test: Inhibition of human NTPDase2 at 100 uM using ATP as substrate preincubated for 3 mins followed by substrate addition measured after 10 mins by malachite green reagent-based assay; summary of the method: as §1
T2 sequence (whole entry): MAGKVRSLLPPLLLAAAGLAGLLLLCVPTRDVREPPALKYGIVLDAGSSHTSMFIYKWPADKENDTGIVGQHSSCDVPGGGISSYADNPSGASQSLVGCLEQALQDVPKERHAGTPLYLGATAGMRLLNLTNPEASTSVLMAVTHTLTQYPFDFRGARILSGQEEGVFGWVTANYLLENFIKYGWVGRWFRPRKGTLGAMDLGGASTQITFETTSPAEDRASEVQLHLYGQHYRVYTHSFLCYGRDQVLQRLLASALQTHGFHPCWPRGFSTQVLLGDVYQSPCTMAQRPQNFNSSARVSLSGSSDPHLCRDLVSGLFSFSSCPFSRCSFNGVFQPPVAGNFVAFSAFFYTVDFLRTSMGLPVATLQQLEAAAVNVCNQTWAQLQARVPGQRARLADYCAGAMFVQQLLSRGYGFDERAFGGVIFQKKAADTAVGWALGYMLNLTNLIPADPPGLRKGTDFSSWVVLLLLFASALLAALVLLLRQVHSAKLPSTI

[4] = molecular target: T3, Ectonucleoside triphosphate diphosphohydrolase 3 (Homo sapiens) (UniProt O75355); test: Inhibition of human NTPDase3 at 100 uM using ATP as substrate preincubated for 3 mins followed by substrate addition measured after 10 mins by malachite green reagent-based assay; summary of the method: as §1
T3 sequence (whole entry): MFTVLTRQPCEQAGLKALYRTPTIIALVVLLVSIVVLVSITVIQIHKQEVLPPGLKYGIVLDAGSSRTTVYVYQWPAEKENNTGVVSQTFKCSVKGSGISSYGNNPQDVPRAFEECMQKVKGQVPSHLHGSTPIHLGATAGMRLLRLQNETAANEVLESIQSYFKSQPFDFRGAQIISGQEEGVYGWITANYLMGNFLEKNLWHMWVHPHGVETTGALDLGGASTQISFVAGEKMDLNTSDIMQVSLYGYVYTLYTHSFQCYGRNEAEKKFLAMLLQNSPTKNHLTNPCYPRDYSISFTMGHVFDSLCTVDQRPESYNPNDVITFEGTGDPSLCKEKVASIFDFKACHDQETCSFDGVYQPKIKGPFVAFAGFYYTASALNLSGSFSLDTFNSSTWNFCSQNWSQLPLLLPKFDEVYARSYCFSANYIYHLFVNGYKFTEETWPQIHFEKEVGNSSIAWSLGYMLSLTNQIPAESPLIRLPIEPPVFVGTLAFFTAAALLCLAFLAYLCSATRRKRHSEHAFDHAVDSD

Structure (SMILES) | inhibition [1] | Activity [2] | inhibition [3] | inhibition [4]
O=c1ccn([C@@H]2O[C@H](COP(=S)(S)OP(=O)(O)O)[C@@H](O)[C@H]2O)c(=O)[nH]1 (some centres not stated) | 15% | inactive | 15% | 15%
O=c1ccn([C@@H]2O[C@H](COP(=S)(S)OP(=O)(O)CP(=O)(O)O)[C@@H](O)[C@H]2O)c(=O)[nH]1 (some centres not stated) | 15% | inactive | 15% | 15%
O=c1ccn([C@@H]2O[C@H](COP(=S)(S)OP(=O)(O)OP(=O)(O)O)[C@@H](O)[C@H]2O)c(=O)[nH]1 (some centres not stated) | inactive | inactive | inactive | inactive
